≈ marks a conversion by molar mass, not a printed value.
Assays:
[1] = system: Mycobacterium tuberculosis; test: Antimycobacterial activity against Mycobacterium tuberculosis H37Rv ATCC 27294 after 5 days by microplate Alamar blue assay; assay type: functional; conditions: H37Rv ATCC 27294, 120 h
Procedure, shortened: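 M. tuberculosis ATCC 27294 in Middlebrook 7H9 broth with compounds serially diluted on the plate (final 0.01–100 µg/mL). Incubated at 37 °C for five days, then a 1:1 Alamar Blue/10% tween 80 mix was added for 24 h. Blue read as no growth, pink as growth. MIC is the lowest concentration preventing the blue-to-pink change.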

[2] = Cytotoxicity against mouse J774 cells assessed as cell viability at 150 ug/ml after 48 hrs by MTT assay; assay type: cell-based; conditions: read-out: Activity
[3] = Cytotoxicity against mouse J774 cells assessed as cell viability at 100 ug/ml after 48 hrs by MTT assay; assay type: cell-based; conditions: read-out: Activity
Procedure, shortened: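 Uninfected J774 macrophages seeded at 2.5 × 10^6 cells/well for 24 h (5% CO2, 37 °C); non-adherent cells washed off with RPMI 1640, 10% FBS, gentamicin 25 µg/mL. Adherent cells given compound (1.0, 10.0, 100 µg/mL) in triplicate for 48 h. Medium was the live control, 3% tween 20 the dead control. MTT for 4 h, DMSO solubilization, absorbance at 540 nm, % viability.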

[4] = Cytotoxicity against Mycobacterium bovis Bacillus Calmette-Guerin infected mouse J774 cells assessed as cell viability at 50 ug/ml after 48 hrs by MTT assay; assay type: cell-based; conditions: read-out: Activity
[5] = Cytotoxicity against mouse J774 cells assessed as cell viability at 50 ug/ml after 48 hrs by MTT assay; assay type: cell-based; conditions: read-out: Activity
[6] = Cytotoxicity against Mycobacterium bovis Bacillus Calmette-Guerin infected mouse J774 cells assessed as cell viability at 150 ug/ml after 48 hrs by MTT assay; assay type: cell-based; conditions: read-out: Activity
[7] = Cytotoxicity against Mycobacterium bovis Bacillus Calmette-Guerin infected mouse J774 cells assessed as cell viability at 100 ug/ml after 48 hrs by MTT assay; assay type: cell-based; conditions: read-out: Activity
Procedure, shortened: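 J774 macrophages seeded at 2.5 × 10^6 cells/well for 24 h (5% CO2, 37 °C); non-adherent cells washed off with RPMI 1640, 10% FBS, gentamicin 25 µg/mL. Adherent cells infected with BCG (2.5 × 10^6 UFC/well), then given compound (1.0, 10.0, 100 µg/mL) in triplicate for 48 h. Medium was the live control, 3% tween 20 the dead control. MTT for 4 h, DMSO solubilization, A540, % viability.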

| Compound | MIC [1] [µg/mL] | viability at 48 h, 150 ug/ml [2] [%] | viability at 48 h, 100 ug/ml [3] [%] | viability at 48 h, 50 ug/ml [4] [%] | viability at 48 h, 50 ug/ml [5] [%] | viability at 48 h, 150 ug/ml [6] [%] | viability at 48 h, 100 ug/ml [7] [%] |
| --- | --- | --- | --- | --- | --- | --- | --- |
| NC(=O)c1cnccn1 [PYRAZINAMIDE] | > 100 | 100 | 100 | 92 | 100 | 67 | 87 |
| O=C(N/N=C/c1cccc([N+](=O)[O-])c1)c1cnccn1 | 100 (≈ 369 µM) | 76 | 85 | 92 | 100 | 72 | 92 |
| O=C(N/N=C/c1ccc(Cl)cc1)c1cnccn1 | – | 56 | 64 | – | 83 | – | – |
| O=C(N/N=C/c1ccc(F)cc1)c1cnccn1 | – | 71 | 69 | – | 78 | – | – |
| COc1ccc(/C=N/NC(=O)c2cnccn2)cc1 | – | 55 | 55 | – | 74 | – | – |
| CN(C)c1ccc(/C=N/NC(=O)c2cnccn2)cc1 | – | 89 | 87 | 80 | 93 | 71 | 73 |
| O=C(N/N=C/c1ccc(O)cc1)c1cnccn1 | – | 80 | 81 | 100 | 100 | 91 | 72 |
| O=C(N/N=C/c1ccccc1[N+](=O)[O-])c1cnccn1 | 50 (≈ 184 µM) | 46 | 59 | 100 | 90 | 88 | 94 |
| O=C(N/N=C/c1cccc(F)c1)c1cnccn1 | – | 40 | 46 | – | 49 | – | – |
| O=C(N/N=C/c1ccccc1O)c1cnccn1 | – | 0 | 0.3 | – | 1 | – | – |
| O=C(N/N=C/c1cccc(Br)c1)c1cnccn1 | – | 93 | 100 | 87 | 100 | 56 | 96 |
| O=C(N/N=C/c1cccc(O)c1)c1cnccn1 | – | 88 | 100 | 73 | 100 | 57 | 64 |
| O=C(N/N=C/c1ccc([N+](=O)[O-])cc1)c1cnccn1 | – | 44 | 44 | – | 50 | – | – |
| N#Cc1ccc(/C=N/NC(=O)c2cnccn2)cc1 | > 100 | 100 | 100 | 100 | 100 | 100 | 98 |
| O=C(N/N=C/c1cccc(Cl)c1)c1cnccn1 | 50 (≈ 192 µM) | 100 | 100 | 100 | 100 | 94 | 96 |
| O=C(N/N=C/c1ccccc1Br)c1cnccn1 | – | 91 | 100 | 73 | 98 | 52 | 64 |
| CCOc1cccc(/C=N/NC(=O)c2cnccn2)c1 | – | 69 | 71 | – | 74 | – | – |
| COc1cccc(/C=N/NC(=O)c2cnccn2)c1 | > 100 | 97 | 100 | 100 | 100 | 87 | 98 |
| O=C(N/N=C/c1ccccc1F)c1cnccn1 | 100 (≈ 409 µM) | 81 | 100 | 100 | 100 | 88 | 80 |
| N#Cc1ccccc1/C=N/NC(=O)c1cnccn1 | – | 70 | 75 | 80 | 92 | 75 | 73 |
| CCN(CC)c1ccc(/C=N/NC(=O)c2cnccn2)cc1 | – | 93 | 92 | 85 | 97 | 78 | 84 |
| COc1ccccc1/C=N/NC(=O)c1cnccn1 | – | 97 | 100 | 87 | 97 | 56 | 54 |
| O=C(N/N=C/c1ccc(Br)cc1)c1cnccn1 | – | 94 | 100 | 52 | 100 | 54 | 56 |
| CCOc1ccc(/C=N/NC(=O)c2cnccn2)cc1 | > 100 | 100 | 98 | 90 | 100 | 88 | 85 |
| O=C(N/N=C/c1ccccc1Cl)c1cnccn1 | – | 69 | 66 | – | 70 | – | – |
| N#Cc1cccc(/C=N/NC(=O)c2cnccn2)c1 | 50 (≈ 199 µM) | 100 | 100 | 100 | 100 | 89 | 98 |
| O=C(N/N=C/c1ccccc1)c1cnccn1 | > 100 | 100 | 75 | 100 | 100 | 80 | 88 |

Reference: ChEMBL document CHEMBL1155238, “Synthesis and antimycobacterial activity of N'-[(E)-(monosubstituted-benzylidene)]-2-pyrazinecarbohydrazide derivatives” (Eur J Med Chem, 2009)
